Measurements: ChEMBL document CHEMBL3860087, “New Broad-Spectrum Antibacterial Amphiphilic Aminoglycosides Active against Resistant Bacteria: From Neamine Derivatives to Smaller Neosamine Analogues” (J Med Chem, 2016)
Values after ≈ are worked out from the molar mass of the structure shown.

Columns and labels:
Staphylococcus aureus [1] = assay: Antibacterial activity against Staphylococcus aureus ATCC 25923 by microdilution method; assay type: functional
Procedure, shortened: (§1)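 Broth microdilution per CLSI in cation-adjusted Mueller–Hinton broth. Strains were grown overnight at 37 °C on trypticase soy agar, and a fresh culture was used. Starting inoculum was 10^6 cells.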

Staphylococcus aureus [2] = assay: Antibacterial activity against NorA expressing Staphylococcus aureus 1 by microdilution method
Staphylococcus aureus [3] = assay: Antibacterial activity against healthcare-acquired methicillin-resistant Staphylococcus aureus ATCC 33592 by microdilution method; assay type: functional; procedure, shortened: as §1
Pseudomonas aeruginosa [4] = assay: Antibacterial activity against Pseudomonas aeruginosa ATCC 27853 by microdilution method; assay type: functional
Procedure, shortened: (§2)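 Strains grown overnight at 37 °C on trypticase soy agar; MIC by broth microdilution from fresh culture in cation-adjusted Mueller–Hinton broth, starting inoculum 10^6 cells, following CLSI recommendations.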

Pseudomonas aeruginosa [5] = assay: Antibacterial activity against AAC6'-2A expressing Pseudomonas aeruginosa F03 by microdilution method; assay type: functional; procedure, shortened: as §2
Pseudomonas aeruginosa [6] = assay: Antibacterial activity against MexXY expressing Pseudomonas aeruginosa PA22 by microdilution method; assay type: functional; procedure, shortened: as §2
Pseudomonas aeruginosa [7] = assay: Antibacterial activity against triABC deficient Pseudomonas aeruginosa PA406 by microdilution method; assay type: functional; procedure, shortened: as §2
Acinetobacter lwoffii [8] = assay: Antibacterial activity against Acinetobacter lwoffii ATCC 17925 by microdilution method; assay type: functional; procedure, shortened: as §2
Acinetobacter lwoffii [9] = assay: Antibacterial activity against APH3'-VIA expressing Acinetobacter lwoffii AI.88-483 by microdilution method; assay type: functional; procedure, shortened: as §2
Escherichia coli [10] = assay: Antibacterial activity against AAC6'-IB expressing Escherichia coli PAZ505H8101 by microdilution method; assay type: functional; procedure, shortened: as §2
Escherichia coli [11] = assay: Antibacterial activity against ANT2''-IA expressing Escherichia coli L8058.1 by microdilution method; assay type: functional; procedure, shortened: as §2
Klebsiella pneumoniae = assay: Antibacterial activity against Klebsiella pneumoniae ATCC 700603 by microdilution method; assay type: functional; procedure, shortened: as §2
[12] = Cytotoxicity against mouse J774 cells assessed as cell viability at 10 uM after 24 hrs by MTT assay relative to control; assay type: toxicity, cell-based; settings: J774 cells, read-out: Activity
Procedure, shortened: (§3)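 Murine J774 macrophages exposed 24 h to 10 or 30 μM compound, then 1 h with 0.2 mg/mL MTT; reaction stopped with DMSO, OD read at 570 nm as metabolic-activity viability. Number of independent experiments given per value.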

[13] = Cytotoxicity against mouse J774 cells assessed as cell viability at 30 uM after 24 hrs by MTT assay relative to control; assay type: toxicity, cell-based; settings: J774 cells, read-out: Activity; procedure, shortened: as §3
Escherichia coli [14] = assay: microbe, parasite or virus in culture; settings: ATCC 25922

SMILES: CCCCCCCCCO[C@@H]1[C@@H](N)[C@@H](OC[C@H](O)CN=[N+]=[N-])O[C@H](CN)[C@H]1OCCCCCCCCC
- MIC (Staphylococcus aureus [1]): 2 µg/mL (≈ 3.78 µM)
- MIC (Staphylococcus aureus [2]): 2 µg/mL (≈ 3.78 µM)
- MIC (Staphylococcus aureus [3]): 2 µg/mL (≈ 3.78 µM)
- MIC (Pseudomonas aeruginosa [4]): > 128 µg/mL
- MIC (Pseudomonas aeruginosa [5]): > 128 µg/mL
- MIC (Pseudomonas aeruginosa [6]): 128 µg/mL (≈ 242 µM)
- MIC (Pseudomonas aeruginosa [7]): > 128 µg/mL
- MIC (Acinetobacter lwoffii [8]): 4 µg/mL (≈ 7.55 µM)
- MIC (Acinetobacter lwoffii [9]): > 128 µg/mL
- MIC (Escherichia coli [10]): > 128 µg/mL
- MIC (Escherichia coli [11]): > 128 µg/mL
- MIC (Klebsiella pneumoniae): > 128 µg/mL
- viability at 24 h, 10 µM [12]: 62.2%
- viability at 24 h, 30 µM [13]: 5.9%
- MIC (Escherichia coli [14]): 32 µg/mL (≈ 60.4 µM)

SMILES: CCCCCCCCCO[C@@H]1[C@@H](N)[C@@H](OCC(O)CNCCN)O[C@H](CN)[C@H]1OCCCCCCCCC (mixture of isomers)
- MIC (Staphylococcus aureus [1]): 2 µg/mL
- MIC (Staphylococcus aureus [2]): 2 µg/mL
- MIC (Staphylococcus aureus [3]): 2 µg/mL
- MIC (Pseudomonas aeruginosa [4]): 8 µg/mL
- MIC (Pseudomonas aeruginosa [5]): 4 to 8 µg/mL
- MIC (Pseudomonas aeruginosa [6]): 4 to 8 µg/mL
- MIC (Pseudomonas aeruginosa [7]): 8 µg/mL
- MIC (Acinetobacter lwoffii [8]): 2 µg/mL
- MIC (Acinetobacter lwoffii [9]): 16 to 32 µg/mL
- MIC (Escherichia coli [10]): 4 to 8 µg/mL
- MIC (Escherichia coli [11]): 4 to 8 µg/mL
- MIC (Klebsiella pneumoniae): 8 to 16 µg/mL
- viability at 24 h, 10 µM [12]: 87.5%
- viability at 24 h, 30 µM [13]: 53%
- MIC (Escherichia coli [14]): 8 µg/mL

SMILES: C=CCO[C@H]1O[C@H](CN)[C@@H](OCc2ccc3ccccc3c2)[C@H](OCc2ccc3ccccc3c2)[C@H]1N
- MIC (Staphylococcus aureus [1]): 8 µg/mL (≈ 16 µM)
- MIC (Staphylococcus aureus [2]): 8 µg/mL (≈ 16 µM)
- MIC (Staphylococcus aureus [3]): 8 µg/mL (≈ 16 µM)
- MIC (Pseudomonas aeruginosa [4]): > 128 µg/mL
- MIC (Pseudomonas aeruginosa [5]): > 128 µg/mL
- MIC (Pseudomonas aeruginosa [6]): > 128 µg/mL
- MIC (Pseudomonas aeruginosa [7]): 32 µg/mL (≈ 64.2 µM)
- MIC (Acinetobacter lwoffii [8]): 8 µg/mL (≈ 16 µM)
- MIC (Acinetobacter lwoffii [9]): 64 µg/mL (≈ 128 µM)
- MIC (Escherichia coli [10]): 64 µg/mL (≈ 128 µM)
- MIC (Escherichia coli [11]): 128 µg/mL (≈ 257 µM)
- MIC (Klebsiella pneumoniae): > 128 µg/mL
- viability at 24 h, 10 µM [12]: 86.9%
- viability at 24 h, 30 µM [13]: 28.3%
- MIC (Escherichia coli [14]): 64 µg/mL (≈ 128 µM)

SMILES: C=CCO[C@H]1O[C@H](CN)[C@@H](OCCCCCCCCC)[C@H](OCCCCCCCCC)[C@H]1N
- MIC (Staphylococcus aureus [1]): 4 µg/mL (≈ 8.5 µM)
- MIC (Staphylococcus aureus [2]): 4 µg/mL (≈ 8.5 µM)
- MIC (Staphylococcus aureus [3]): 4 µg/mL (≈ 8.5 µM)
- MIC (Pseudomonas aeruginosa [4]): > 128 µg/mL
- MIC (Pseudomonas aeruginosa [5]): > 128 µg/mL
- MIC (Pseudomonas aeruginosa [6]): > 128 µg/mL
- MIC (Pseudomonas aeruginosa [7]): > 128 µg/mL
- MIC (Acinetobacter lwoffii [8]): 4 to 8 µg/mL (≈ 8.5 to 17 µM)
- MIC (Acinetobacter lwoffii [9]): 32 µg/mL (≈ 68 µM)
- MIC (Escherichia coli [10]): > 128 µg/mL
- MIC (Escherichia coli [11]): > 128 µg/mL
- MIC (Klebsiella pneumoniae): 128 µg/mL (≈ 272 µM)
- viability at 24 h, 10 µM [12]: 91.4%
- viability at 24 h, 30 µM [13]: 6.6%
- MIC (Escherichia coli [14]): 32 to 64 µg/mL (≈ 68 to 136 µM)

SMILES: NC[C@H]1O[C@H](O[C@H]2[C@H](O)[C@@H](OCc3ccc4ccccc4c3)[C@H](N)C[C@@H]2N)[C@H](N)[C@@H](OCc2ccc3ccccc3c2)[C@@H]1O
- MIC (Staphylococcus aureus [1]): 8 µg/mL (≈ 13.3 µM)
- MIC (Staphylococcus aureus [2]): 4 to 8 µg/mL (≈ 6.64 to 13.3 µM)
- MIC (Staphylococcus aureus [3]): 8 to 16 µg/mL (≈ 13.3 to 26.5 µM)
- MIC (Pseudomonas aeruginosa [4]): 64 to 128 µg/mL (≈ 106 to 212 µM)
- MIC (Pseudomonas aeruginosa [5]): 64 to 128 µg/mL (≈ 106 to 212 µM)
- MIC (Pseudomonas aeruginosa [6]): > 128 µg/mL
- MIC (Pseudomonas aeruginosa [7]): 2 to 4 µg/mL (≈ 3.32 to 6.64 µM)
- MIC (Acinetobacter lwoffii [8]): 4 to 8 µg/mL (≈ 6.64 to 13.3 µM)
- MIC (Acinetobacter lwoffii [9]): 128 µg/mL (≈ 212 µM)
- MIC (Escherichia coli [10]): 32 µg/mL (≈ 53.1 µM)
- MIC (Escherichia coli [11]): 64 to 128 µg/mL (≈ 106 to 212 µM)
- MIC (Klebsiella pneumoniae): 128 µg/mL (≈ 212 µM)
- viability at 24 h, 10 µM [12]: 86%
- viability at 24 h, 30 µM [13]: 75.9%
- MIC (Escherichia coli [14]): 32 to 64 µg/mL (≈ 53.1 to 106 µM)

SMILES: NC[C@H]1O[C@H](O[C@H]2[C@H](O)[C@@H](O[C@H]3O[C@H](CO)[C@@H](O)[C@H](N)[C@H]3O)[C@H](N)C[C@@H]2N)[C@H](N)C[C@@H]1O [TOBRAMYCIN]
- MIC (Staphylococcus aureus [1]): 0.25 µg/mL (≈ 0.535 µM)
- MIC (Staphylococcus aureus [2]): 0.5 µg/mL (≈ 1.07 µM)
- MIC (Staphylococcus aureus [3]): 64 µg/mL (≈ 137 µM)
- MIC (Pseudomonas aeruginosa [4]): < 0.25 µg/mL
- MIC (Pseudomonas aeruginosa [5]): 128 µg/mL (≈ 274 µM)
- MIC (Pseudomonas aeruginosa [6]): 0.5 µg/mL (≈ 1.07 µM)
- MIC (Pseudomonas aeruginosa [7]): < 0.25 µg/mL
- MIC (Acinetobacter lwoffii [8]): < 0.25 µg/mL
- MIC (Acinetobacter lwoffii [9]): 0.5 to 1 µg/mL (≈ 1.07 to 2.14 µM)
- MIC (Escherichia coli [10]): 32 µg/mL (≈ 68.4 µM)
- MIC (Escherichia coli [11]): 64 µg/mL (≈ 137 µM)
- MIC (Klebsiella pneumoniae): 4 to 8 µg/mL (≈ 8.56 to 17.1 µM)
- viability at 24 h, 10 µM [12]: 99.7%
- viability at 24 h, 30 µM [13]: 83.2%
- MIC (Escherichia coli [14]): 1 µg/mL (≈ 2.14 µM)

SMILES: NCC[C@H](O)C(=O)N[C@@H]1C[C@H](N)[C@@H](O[C@H]2O[C@H](CN)[C@@H](O)[C@H](O)[C@H]2O)[C@H](O)[C@H]1O[C@H]1O[C@H](CO)[C@@H](O)[C@H](N)[C@H]1O [AMIKACIN]
- MIC (Staphylococcus aureus [1]): 4 µg/mL (≈ 6.83 µM)
- MIC (Staphylococcus aureus [2]): 2 µg/mL (≈ 3.42 µM)
- MIC (Staphylococcus aureus [3]): 8 to 16 µg/mL (≈ 13.7 to 27.3 µM)
- MIC (Pseudomonas aeruginosa [4]): 2 to 4 µg/mL (≈ 3.42 to 6.83 µM)
- MIC (Pseudomonas aeruginosa [5]): 8 µg/mL (≈ 13.7 µM)
- MIC (Pseudomonas aeruginosa [6]): 8 µg/mL (≈ 13.7 µM)
- MIC (Pseudomonas aeruginosa [7]): 1 µg/mL (≈ 1.71 µM)
- MIC (Acinetobacter lwoffii [8]): < 0.25 µg/mL
- MIC (Acinetobacter lwoffii [9]): 128 µg/mL (≈ 219 µM)
- MIC (Escherichia coli [10]): 64 µg/mL (≈ 109 µM)
- MIC (Escherichia coli [11]): 2 µg/mL (≈ 3.42 µM)
- MIC (Klebsiella pneumoniae): 1 µg/mL (≈ 1.71 µM)
- viability at 24 h, 10 µM [12]: 81.2%
- viability at 24 h, 30 µM [13]: 92%
- MIC (Escherichia coli [14]): 4 µg/mL (≈ 6.83 µM)

SMILES: CCCCCCCCCO[C@@H]1[C@@H](N)[C@@H](OCC(O)CNCCO)O[C@H](CN)[C@H]1OCCCCCCCCC (mixture of isomers)
- MIC (Staphylococcus aureus [1]): 4 µg/mL
- MIC (Staphylococcus aureus [2]): 1 to 2 µg/mL
- MIC (Staphylococcus aureus [3]): 1 to 2 µg/mL
- MIC (Pseudomonas aeruginosa [4]): 8 µg/mL
- MIC (Pseudomonas aeruginosa [5]): 8 µg/mL
- MIC (Pseudomonas aeruginosa [6]): 8 µg/mL
- MIC (Pseudomonas aeruginosa [7]): 8 µg/mL
- MIC (Acinetobacter lwoffii [8]): 2 µg/mL
- MIC (Acinetobacter lwoffii [9]): 4 to 8 µg/mL
- MIC (Escherichia coli [10]): 8 µg/mL
- MIC (Escherichia coli [11]): 4 to 8 µg/mL
- MIC (Klebsiella pneumoniae): 8 µg/mL
- viability at 24 h, 10 µM [12]: 99.1%
- viability at 24 h, 30 µM [13]: 10.1%
- MIC (Escherichia coli [14]): 4 to 8 µg/mL

SMILES: C=CCO[C@H]1O[C@H](CN)[C@@H](O)[C@H](O)[C@H]1N
- MIC (Staphylococcus aureus [1]): > 128 µg/mL
- MIC (Staphylococcus aureus [2]): > 128 µg/mL
- MIC (Staphylococcus aureus [3]): > 128 µg/mL
- MIC (Pseudomonas aeruginosa [4]): > 128 µg/mL
- MIC (Pseudomonas aeruginosa [5]): > 128 µg/mL
- MIC (Pseudomonas aeruginosa [6]): > 128 µg/mL
- MIC (Pseudomonas aeruginosa [7]): > 128 µg/mL
- MIC (Acinetobacter lwoffii [8]): > 128 µg/mL
- MIC (Acinetobacter lwoffii [9]): > 128 µg/mL
- MIC (Escherichia coli [10]): > 128 µg/mL
- MIC (Escherichia coli [11]): > 128 µg/mL
- MIC (Klebsiella pneumoniae): > 128 µg/mL
- viability at 24 h, 10 µM [12]: 82.2%
- viability at 24 h, 30 µM [13]: 82.1%
- MIC (Escherichia coli [14]): > 128 µg/mL
